Test results from ChEMBL document CHEMBL1148649, “Effect of various pyrimidines possessing the 1-[(2-hydroxy-1-(hydroxymethyl)ethoxy)methyl] moiety, able to mimic natural 2'-deoxyribose, on wild-type and mutant hepatitis B virus replication” (J Med Chem, 2006).

Key:
Vero = experiment: Cytotoxicity against Vero cell line; assay type: functional; conditions: Chlorocebus sabaeus
Summary of the method: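 Vero cell viability was measured by MTT after 3 days of compound exposure. CC50 is the concentration giving 50% loss of viability versus untreated control. ">" marks values where 50% was not reached at the highest concentration tested.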

Duck hepatitis B virus [1] = experiment: Antiviral activity against duck HBV in primary duck hepatocytes at 10 ug/mL; assay type: functional; conditions: Hepatocyte
Summary of the method: (§1)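 Primary hepatocyte cultures from congenitally DHBV-infected ducks were exposed to compounds. Intracellular viral DNA was measured by dot blot hybridization. EC50 is the µM concentration that cuts viral DNA to 50% of untreated infected controls. The single-point value is % inhibition of viral DNA at 10 µg/mL against untreated infected controls.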

HepG2 = experiment: Cytotoxicity against human HepG2 cell line; assay type: functional
Summary of the method: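 HepG2 cells were exposed to compounds for 3 days and viability was measured. CC50 is the concentration lowering viability by 50% versus untreated control. ">" means 50% was not reached at the highest concentration tested.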

Hepatitis B virus [2] = experiment: Antiviral activity against wild type HBV in human hepatoma 2.2.15 cells at 10 ug/mL; assay type: functional; conditions: HepG2 2.2.15
Summary of the method: (§2)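 HBV-transfected human 2.2.15 cells were treated with compounds. Intracellular HBV DNA was quantified by dot blot hybridization. EC50 is the µM concentration that reduces viral DNA to 50% of untreated infected controls. The fixed-dose value is % inhibition at 10 µg/mL against untreated infected controls. Lamivudine and abacavir served as references.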

Duck hepatitis B virus [3] = experiment: Antiviral activity against duck HBV in primary duck hepatocytes; assay type: functional, organism-based; conditions: Hepatocyte; summary of the method: as §1
Hepatitis B virus [4] = experiment: Antiviral activity against wild type HBV in human hepatoma 2.2.15 cells; assay type: functional, organism-based; conditions: HepG2 2.2.15; summary of the method: as §2
Hepatitis B virus [5] = experiment: Antiviral activity against HBV L180M/M204V mutant transfected in D88 cell line at 10 ug/mL; assay type: functional
Summary of the method: (§3)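 Mutant-HBV-transfected HepG2 lines: B1 carries M204I, D88 carries L180M/M204V. Cells are exposed to compound at 10 µg/mL. Intracellular viral DNA is quantified by dot blot hybridization. Results are given as percent inhibition of viral DNA relative to untreated infected controls.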

Hepatitis B virus [6] = experiment: Antiviral activity against HBV M204I mutant transfected in B1 cell line at 10 ug/mL; assay type: functional; summary of the method: as §3
Hepatitis C virus = experiment: Antiviral activity against hepatitis C virus; assay type: functional, organism-based, Hepacivirus hominis
Hepatitis B virus [7] = experiment: Antiviral activity against HBV L180M/M204V mutant transfected in D88 cell line; assay type: functional, organism-based
Summary of the method: (§4)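 HepG2 human hepatoma cells stably transfected with mutant HBV genome: B1 line carries M204I, D88 line carries L180M/M204V. Culture, compound treatment and read-out are as for 2.2.15 cells. Intracellular viral DNA is measured by dot blot hybridization. EC50 is the concentration (µM) that reduces viral DNA to 50% of untreated infected controls.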

Hepatitis B virus [8] = experiment: Antiviral activity against HBV M204I mutant transfected in B1 cell line; assay type: functional, organism-based; summary of the method: as §4

| SMILES | CC50 (Vero) [µM] | inhibition at 10 µg/mL (Duck hepatitis B virus [1]) [%] | CC50 (HepG2) [µM] | inhibition at 10 µg/mL (Hepatitis B virus [2]) [%] | EC50 (Duck hepatitis B virus [3]) [µM] | EC50 (Hepatitis B virus [4]) [µM] | inhibition at 10 µg/mL (Hepatitis B virus [5]) [%] | inhibition at 10 µg/mL (Hepatitis B virus [6]) [%] | EC50 (Hepatitis C virus) [µM] | EC50 (Hepatitis B virus [7]) [µM] | EC50 (Hepatitis B virus [8]) [µM] |
| --- | --- | --- | --- | --- | --- | --- | --- | --- | --- | --- | --- |
| Cc1nn(COC(CO)CO)c(=O)[nH]c1=O | > 432 | 45 | > 432 | 37 | > 43.2 | > 43.2 |  |  |  |  |  |
| O=c1[nH]c(=O)n(COC(CO)CO)cc1/C=C/Br | > 311 | 75 | > 311 | 53 | 3 | 30 |  |  |  |  |  |
| Nc1nc(NC2CC2)c2ncn([C@H]3C=C[C@@H](CO)C3)c2n1 [ABACAVIR] |  |  |  |  |  |  | 72 | 80 |  |  |  |
| O=c1[nH]c(=O)n(COC(CO)CO)cc1Br | > 338 | 48 | > 338 | 40 | > 33.8 | > 33.8 |  |  |  |  |  |
| Nc1nc(=O)n(COC(CO)CO)cc1F | > 429 | 20 | > 429 | 0 | > 42.9 |  |  |  | 132 |  |  |
| Cc1c(Br)c(=O)[nH]c(=O)n1COC(CO)CO | > 324 | 73 | > 324 | 55 | 16.2 | 32.4 | 30 | 51 |  | > 32.4 | 32.4 |
| O=c1[nH]c(=O)n(COC(CO)CO)cc1CO | > 406 | 0 | > 406 | 0 |  |  |  |  |  |  |  |
| O=c1ccn(COC(CO)CO)c(=O)[nH]1 | > 462 | 0 | > 462 | 0 |  |  |  |  |  |  |  |
| CCc1cn(COC(CO)CO)c(=O)[nH]c1=O | > 410 | 35 | > 410 | 30 | > 41 | > 41 |  |  |  |  |  |
| O=c1cnn(COC(CO)CO)c(=O)[nH]1 | > 460 | 41 | > 460 | 32 | > 46 | > 46 |  |  |  |  |  |
| Cc1nn(COC(CO)CO)c(=S)[nH]c1=O | > 404 | 25 | > 404 | 0 | > 40.4 |  |  |  |  |  |  |
